Data: ChEMBL document CHEMBL1806421, “Design, synthesis and biological evaluation of urea derivatives from o-hydroxybenzylamines and phenylisocyanate as potential FabH inhibitors” (Bioorg Med Chem, 2011)
Converted amounts (≈) assume the structure as drawn.

Experiments:
[1] = target: T1, 3-oxoacyl-[acyl-carrier-protein] synthase 3 (Escherichia coli, UniProt C3TDZ2); assay: Inhibition of Escherichia coli FabH expressed in Escherichia coli DH10B cells assessed as incorporation of 3H signal in the product after 25 mins by liquid scintillation
T1 sequence (C3TDZ2 whole entry): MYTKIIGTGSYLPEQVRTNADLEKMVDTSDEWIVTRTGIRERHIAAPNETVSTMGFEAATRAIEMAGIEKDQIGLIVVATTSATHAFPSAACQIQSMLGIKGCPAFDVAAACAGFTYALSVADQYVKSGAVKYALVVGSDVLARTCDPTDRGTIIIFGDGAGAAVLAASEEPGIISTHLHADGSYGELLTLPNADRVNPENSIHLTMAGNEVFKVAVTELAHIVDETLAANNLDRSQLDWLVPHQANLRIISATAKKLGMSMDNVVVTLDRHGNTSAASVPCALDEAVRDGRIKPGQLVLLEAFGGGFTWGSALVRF
Outline: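 Native E. coli FabH was expressed from pET30 in DH10B and purified by Q-Sepharose, MonoQ and hydroxyapatite chromatography at 4 °C. Reaction used 20 mM Na₂HPO₄ pH 7.0, 0.5 mM DTT, holo-ACP and 1 nM FabH. It was stopped with ice-cold 50% TCA (5 min on ice) and the protein pelleted. ³H incorporation was read by liquid scintillation. Inhibitors came from DMSO stock, with final DMSO ≤2%.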

[2] = Toxicity in erythrocytes assessed as hemolytic activity; format: cell-based; conditions: erythrocyte
[3] = test system: Pseudomonas fluorescens; assay: Antibacterial activity against Pseudomonas fluorescens after 24 hrs by MTT assay; format: functional
Outline: (§1)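 MIC by MTT colorimetry in Mueller-Hinton medium. Inoculum was about 10⁵ cfu/mL, added to serial dilutions made from DMSO solutions, then incubated at 37 °C for 24 h. MTT in PBS (0.01 mol/L, pH 7.4; 2 mg/mL) was added to each well. Dye was extracted with isopropanol containing 5% 1 mol/L HCl for 12 h at room temperature, and OD was read at 550 nm.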

[4] = test system: Escherichia coli; assay: Antibacterial activity against Escherichia coli ATCC 35218 after 24 hrs by MTT assay; format: functional; conditions: ATCC 35218, 24 h; outline: as §1
[5] = test system: Staphylococcus aureus; assay: Antibacterial activity against Staphylococcus aureus after 24 hrs by MTT assay; format: functional; outline: as §1
[6] = test system: Bacillus subtilis; assay: Antibacterial activity against Bacillus subtilis after 24 hrs by MTT assay; format: functional; outline: as §1

Row | SMILES | IC50 [1] | LC30 [2] | MIC [3] | MIC [4] | MIC [5] | MIC [6]
1 | Nc1ccn([C@H]2CC[C@@H](COP(=O)(O)O)O2)c(=O)n1 | 2.1 µM | > 10000 µg/mL |  |  |  | 
2 | Oc1c(Br)cc(Br)cc1CNc1ccc(F)cc1 |  |  | 12.5 µg/mL (≈ 33.3 µM) | 50 µg/mL (≈ 133 µM) | 50 µg/mL (≈ 133 µM) | 50 µg/mL (≈ 133 µM)
3 | Oc1ccc(Br)cc1CNc1ccccc1F |  |  | 6.25 µg/mL (≈ 21.1 µM) | 25 µg/mL (≈ 84.4 µM) | 25 µg/mL (≈ 84.4 µM) | 50 µg/mL (≈ 169 µM)
4 | Oc1ccc(Br)cc1CNc1ccc(F)cc1 |  |  | 25 µg/mL (≈ 84.4 µM) | 12.5 µg/mL (≈ 42.2 µM) | 12.5 µg/mL (≈ 42.2 µM) | 50 µg/mL (≈ 169 µM)
5 | Oc1ccc(Br)cc1CNc1ccccc1Cl |  |  | 25 µg/mL (≈ 80 µM) | 12.5 µg/mL (≈ 40 µM) | 6.25 µg/mL (≈ 20 µM) | 50 µg/mL (≈ 160 µM)
6 | Oc1ccc(Br)cc1CNc1ccccc1Br |  |  | 25 µg/mL (≈ 70 µM) | 25 µg/mL (≈ 70 µM) | 50 µg/mL (≈ 140 µM) | 50 µg/mL (≈ 140 µM)
7 | Oc1ccc(Br)cc1CNc1ccc(Br)cc1 |  |  | 12.5 µg/mL (≈ 35 µM) | 25 µg/mL (≈ 70 µM) | 25 µg/mL (≈ 70 µM) | 25 µg/mL (≈ 70 µM)
8 | Cc1ccc(NCc2cc(Br)ccc2O)cc1 |  |  | 50 µg/mL (≈ 171 µM) | 50 µg/mL (≈ 171 µM) | 50 µg/mL (≈ 171 µM) | 50 µg/mL (≈ 171 µM)
9 | COc1ccc(NCc2cc(Br)ccc2O)cc1 |  |  | 50 µg/mL (≈ 162 µM) | 50 µg/mL (≈ 162 µM) | 50 µg/mL (≈ 162 µM) | 50 µg/mL (≈ 162 µM)
10 | Oc1c(Br)cc(Br)cc1CNc1ccccc1F |  |  | 50 µg/mL (≈ 133 µM) | 50 µg/mL (≈ 133 µM) | 25 µg/mL (≈ 66.7 µM) | 50 µg/mL (≈ 133 µM)
11 | Oc1c(Br)cc(Br)cc1CNc1ccccc1Cl |  |  | 50 µg/mL (≈ 128 µM) | 25 µg/mL (≈ 63.9 µM) | 25 µg/mL (≈ 63.9 µM) | 6.25 µg/mL (≈ 16 µM)
12 | Oc1c(Br)cc(Br)cc1CNc1ccc(Cl)cc1 |  |  | 12.5 µg/mL (≈ 31.9 µM) | 25 µg/mL (≈ 63.9 µM) | 12.5 µg/mL (≈ 31.9 µM) | 12.5 µg/mL (≈ 31.9 µM)
13 | Oc1c(Br)cc(Br)cc1CNc1ccccc1Br |  |  | 50 µg/mL (≈ 115 µM) | 12.5 µg/mL (≈ 28.7 µM) | 50 µg/mL (≈ 115 µM) | 50 µg/mL (≈ 115 µM)
14 | Oc1c(Br)cc(Br)cc1CNc1ccc(Br)cc1 |  |  | 50 µg/mL (≈ 115 µM) | 25 µg/mL (≈ 57.3 µM) | 50 µg/mL (≈ 115 µM) | 50 µg/mL (≈ 115 µM)
15 | Cc1ccc(NCc2cc(Br)cc(Br)c2O)cc1 |  |  | 50 µg/mL (≈ 135 µM) | 50 µg/mL (≈ 135 µM) | 50 µg/mL (≈ 135 µM) | 50 µg/mL (≈ 135 µM)
16 | COc1ccc(NCc2cc(Br)cc(Br)c2O)cc1 |  |  | 50 µg/mL (≈ 129 µM) | 50 µg/mL (≈ 129 µM) | 50 µg/mL (≈ 129 µM) | 25 µg/mL (≈ 64.6 µM)
17 | O=C(Nc1ccccc1)N(Cc1cc(Br)ccc1O)c1ccccc1F | 37.4 µM | > 10000 µg/mL | 25 µg/mL (≈ 60.2 µM) | 12.5 µg/mL (≈ 30.1 µM) | 50 µg/mL (≈ 120 µM) | 25 µg/mL (≈ 60.2 µM)

Row | SMILES | IC50 [1] | LC30 [2] | MIC [3] | MIC [4] | MIC [5] | MIC [6]
18 | O=C(Nc1ccccc1)N(Cc1cc(Br)ccc1O)c1ccc(F)cc1 | 6.6 µM | > 10000 µg/mL | 6.25 µg/mL (≈ 15.1 µM) | 1.56 µg/mL (≈ 3.76 µM) | 3.13 µg/mL (≈ 7.54 µM) | 6.25 µg/mL (≈ 15.1 µM)
19 | O=C(Nc1ccccc1)N(Cc1cc(Br)ccc1O)c1ccccc1Cl | 21.8 µM | > 10000 µg/mL | 25 µg/mL (≈ 57.9 µM) | 6.25 µg/mL (≈ 14.5 µM) | 3.13 µg/mL (≈ 7.25 µM) | 6.25 µg/mL (≈ 14.5 µM)
20 | O=C(Nc1ccccc1)N(Cc1cc(Br)ccc1O)c1ccc(Cl)cc1 | 4.7 µM | > 10000 µg/mL | 3.13 µg/mL (≈ 7.25 µM) | 1.56 µg/mL (≈ 3.61 µM) | 1.56 µg/mL (≈ 3.61 µM) | 6.25 µg/mL (≈ 14.5 µM)
21 | O=C(Nc1ccccc1)N(Cc1cc(Br)ccc1O)c1ccccc1Br | 56.4 µM | > 10000 µg/mL | 25 µg/mL (≈ 52.5 µM) | 12.5 µg/mL (≈ 26.3 µM) | 25 µg/mL (≈ 52.5 µM) | 6.25 µg/mL (≈ 13.1 µM)
22 | O=C(Nc1ccccc1)N(Cc1cc(Br)ccc1O)c1ccc(Br)cc1 | 41 µM | > 10000 µg/mL | 12.5 µg/mL (≈ 26.3 µM) | 6.25 µg/mL (≈ 13.1 µM) | 12.5 µg/mL (≈ 26.3 µM) | 12.5 µg/mL (≈ 26.3 µM)
23 | Cc1ccc(N(Cc2cc(Br)ccc2O)C(=O)Nc2ccccc2)cc1 |  |  | 50 µg/mL (≈ 122 µM) | 50 µg/mL (≈ 122 µM) | 50 µg/mL (≈ 122 µM) | 12.5 µg/mL (≈ 30.4 µM)
24 | COc1ccc(N(Cc2cc(Br)ccc2O)C(=O)Nc2ccccc2)cc1 |  |  | 50 µg/mL (≈ 117 µM) | 25 µg/mL (≈ 58.5 µM) | 12.5 µg/mL (≈ 29.3 µM) | 50 µg/mL (≈ 117 µM)
25 | O=C(Nc1ccccc1)N(Cc1cc(Br)cc(Br)c1O)c1ccccc1F |  |  | 12.5 µg/mL (≈ 25.3 µM) | 50 µg/mL (≈ 101 µM) | 25 µg/mL (≈ 50.6 µM) | 50 µg/mL (≈ 101 µM)
26 | O=C(Nc1ccccc1)N(Cc1cc(Br)cc(Br)c1O)c1ccc(F)cc1 | 71.7 µM | > 10000 µg/mL | 25 µg/mL (≈ 50.6 µM) | 6.25 µg/mL (≈ 12.6 µM) | 12.5 µg/mL (≈ 25.3 µM) | 12.5 µg/mL (≈ 25.3 µM)
27 | O=C(Nc1ccccc1)N(Cc1cc(Br)cc(Br)c1O)c1ccccc1Cl | 51.5 µM | > 10000 µg/mL | 25 µg/mL (≈ 49 µM) | 6.25 µg/mL (≈ 12.2 µM) | 12.5 µg/mL (≈ 24.5 µM) | 50 µg/mL (≈ 97.9 µM)
28 | O=C(Nc1ccccc1)N(Cc1cc(Br)cc(Br)c1O)c1ccc(Cl)cc1 | 10.1 µM | > 10000 µg/mL | 12.5 µg/mL (≈ 24.5 µM) | 3.13 µg/mL (≈ 6.13 µM) | 6.25 µg/mL (≈ 12.2 µM) | 25 µg/mL (≈ 49 µM)
29 | O=C(Nc1ccccc1)N(Cc1cc(Br)cc(Br)c1O)c1ccccc1Br |  |  | 6.25 µg/mL (≈ 11.3 µM) | 50 µg/mL (≈ 90.1 µM) | 50 µg/mL (≈ 90.1 µM) | 50 µg/mL (≈ 90.1 µM)
30 | O=C(Nc1ccccc1)N(Cc1cc(Br)cc(Br)c1O)c1ccc(Br)cc1 |  |  | 25 µg/mL (≈ 45 µM) | 12.5 µg/mL (≈ 22.5 µM) | 25 µg/mL (≈ 45 µM) | 50 µg/mL (≈ 90.1 µM)
31 | Cc1ccc(N(Cc2cc(Br)cc(Br)c2O)C(=O)Nc2ccccc2)cc1 |  |  | 50 µg/mL (≈ 102 µM) | 50 µg/mL (≈ 102 µM) | 6.25 µg/mL (≈ 12.8 µM) | 50 µg/mL (≈ 102 µM)
32 | COc1ccc(N(Cc2cc(Br)cc(Br)c2O)C(=O)Nc2ccccc2)cc1 |  |  | 25 µg/mL (≈ 49.4 µM) | 12.5 µg/mL (≈ 24.7 µM) | 50 µg/mL (≈ 98.8 µM) | 50 µg/mL (≈ 98.8 µM)
33 | Oc1ccc(Br)cc1CNc1ccc(Cl)cc1 |  |  | 12.5 µg/mL (≈ 40 µM) | 6.25 µg/mL (≈ 20 µM) | 6.25 µg/mL (≈ 20 µM) | 25 µg/mL (≈ 80 µM)
34 | NC[C@H]1O[C@H](O[C@H]2[C@H](O)[C@@H](O[C@H]3O[C@H](CO)[C@@H](O)[C@H](N)[C@H]3O)[C@H](N)C[C@@H]2N)[C@H](N)[C@@H](O)[C@@H]1O [BEKANAMYCIN] |  |  | 3.13 µg/mL (≈ 6.47 µM) | 3.13 µg/mL (≈ 6.47 µM) | 1.56 µg/mL (≈ 3.23 µM) | 1.56 µg/mL (≈ 3.23 µM)
